# From PubChem BioAssay AID624338 (The Scripps Research Institute Molecular Screening Center, 2012)
# The source made the active and inactive calls.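 The calls were made as follows: active = inhibition of a cysteine-free insulin-degrading enzyme mutant that persists after dilution, so judged irreversible; inactive = inhibition weakens or vanishes on dilution, so reversible.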
# Target: Insulin-degrading enzyme (Homo sapiens) (UniProt P14735)
# Assay: dilution reversibility, CF mutant IDE inhibitors – biochemical, cysteine-free mutant, FRET1 substrate, round 2, mechanism study for IDE inhibitor project, late-stage follow-up (AID 624338)
# Settings: recombinant CF-IDE, FRET1 substrate fluorescence, reversibility by dilution
# Summary of the method: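 Assay system – CF-IDE enzyme · Amount – CF-IDE at 1 nM in assay · Dosing – 10-point semilog dilution series, nominal top dose 100 µM · Timing – enzyme reaction at room temperature · Medium – pH 7.4 buffer · Benchmarks – DMSO-only wells as 100%, enzyme-free wells as 0%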
# Chain of Insulin-degrading enzyme (Homo sapiens) (P14735 whole entry, looked up): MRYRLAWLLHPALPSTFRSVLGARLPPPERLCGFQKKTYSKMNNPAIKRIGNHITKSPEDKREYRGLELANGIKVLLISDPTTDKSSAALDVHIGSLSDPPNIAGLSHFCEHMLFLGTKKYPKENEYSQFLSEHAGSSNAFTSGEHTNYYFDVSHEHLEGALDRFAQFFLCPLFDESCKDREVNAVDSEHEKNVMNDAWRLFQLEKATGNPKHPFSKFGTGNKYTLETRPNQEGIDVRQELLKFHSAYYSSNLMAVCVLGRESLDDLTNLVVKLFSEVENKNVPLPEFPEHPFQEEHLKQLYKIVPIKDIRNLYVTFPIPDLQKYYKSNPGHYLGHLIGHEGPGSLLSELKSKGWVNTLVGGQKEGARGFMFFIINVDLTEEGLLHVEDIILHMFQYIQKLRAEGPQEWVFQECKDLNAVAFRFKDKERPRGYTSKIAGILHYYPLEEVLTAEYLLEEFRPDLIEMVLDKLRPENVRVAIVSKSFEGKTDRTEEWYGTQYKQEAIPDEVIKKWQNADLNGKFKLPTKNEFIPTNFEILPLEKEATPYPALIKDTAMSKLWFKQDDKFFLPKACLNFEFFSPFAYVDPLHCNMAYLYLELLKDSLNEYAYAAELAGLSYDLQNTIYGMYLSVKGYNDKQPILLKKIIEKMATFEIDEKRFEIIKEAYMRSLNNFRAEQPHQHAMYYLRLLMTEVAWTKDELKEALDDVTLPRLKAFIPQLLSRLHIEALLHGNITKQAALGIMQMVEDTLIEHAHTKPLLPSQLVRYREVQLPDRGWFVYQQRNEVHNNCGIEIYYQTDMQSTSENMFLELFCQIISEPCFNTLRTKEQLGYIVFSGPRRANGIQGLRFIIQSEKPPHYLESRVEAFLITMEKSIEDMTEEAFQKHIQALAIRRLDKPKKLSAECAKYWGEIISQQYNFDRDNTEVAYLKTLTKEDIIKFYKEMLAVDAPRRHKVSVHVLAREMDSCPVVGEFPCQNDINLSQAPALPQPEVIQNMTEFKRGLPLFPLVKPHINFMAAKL
row,outcome,SMILES
1,inactive,c1coc(Cn2c(SCc3nc4ccccc4[nH]3)nnc2-c2cccs2)c1
2,inactive,COc1ccc(C(=O)N2CCN(C(=O)COc3ccccc3)CC2)cc1OC
3,inactive,CCOc1ccc(C(=O)N2CCN(C(=O)C3COc4ccccc4O3)CC2)cc1 (stereo not given)
4,inactive,Cc1nc(COc2ccc(C(=O)N3CCN(C(=O)C4COc5ccccc5O4)CC3)cc2)cs1 (stereo not given)
5,inactive,c1coc(Cn2c(SCc3nc4ccccc4[nH]3)nnc2-c2ccco2)c1
6,inactive,Cc1ccc(COCc2nnc(SCc3nc4ccccc4[nH]3)n2Cc2ccco2)cc1
7,inactive,Cc1ccc(-c2nnc(SCc3nc4ccccc4[nH]3)n2Cc2ccco2)cc1
8,inactive,CC(=O)Nc1ccccc1C(=O)N1CCN(C(=O)C2COc3ccccc3O2)CC1 (stereo not given)
9,inactive,Clc1ccc(COCc2nnc(SCc3nc4ccccc4[nH]3)n2Cc2ccco2)cc1
10,inactive,O=C(c1ccc(OCC2CCCO2)cc1)N1CCN(C(=O)C2COc3ccccc3O2)CC1 (stereo not given)
11,inactive,c1ccc(-c2nnc(SCc3nc4ccccc4[nH]3)n2Cc2ccco2)cc1
12,inactive,c1coc(Cn2c(SCc3nc4ccccc4[nH]3)nnc2-c2cnccn2)c1
13,inactive,c1ccc(-c2nnc(SCc3nc4ccccc4[nH]3)n2Cc2ccco2)nc1
14,inactive,COc1cc(C(=O)N2CCN(C(=O)C3COc4ccccc4O3)CC2)cc(Cl)c1OC (stereo not given)
15,inactive,O=C(c1ccc(Oc2ccc(F)cc2)cc1)N1CCN(C(=O)C2COc3ccccc3O2)CC1 (stereo not given)
16,inactive,COc1cccc(C(=O)N2CCN(C(=O)C3COc4ccccc4O3)CC2)c1 (stereo not given)
17,inactive,COc1ccc(OCC(=O)N2CCN(C(=O)c3ccc(OC)c(OC)c3)CC2)cc1
18,inactive,COc1ccc(C(=O)N2CCN(C(=O)COc3ccc(Cl)cc3)CC2)cc1OC
19,inactive,O=C(c1ccc2nc(C(F)(F)F)[nH]c2c1)N1CCN(C(=O)C2COc3ccccc3O2)CC1 (stereo not given)
20,inactive,COc1ccc(C(=O)N2CCN(C(=O)C3CC(=O)N(c4ccccc4)C3)CC2)cc1OC (stereo not given)
21,inactive,O=C(c1ccc(Oc2ccccc2)cc1)N1CCN(C(=O)C2COc3ccccc3O2)CC1 (stereo not given)
22,inactive,COc1ccc(C(=O)N2CCN(C(=O)C3COc4ccccc4O3)CC2)cc1 (stereo not given)
23,inactive,COc1ccc(C(=O)N2CCN(C(=O)CCc3c[nH]c4ccccc34)CC2)cc1OC
24,inactive,COc1ccc(C(=O)N2CCN(C(=O)C(c3ccccc3)c3ccccc3)CC2)cc1OC
25,inactive,COc1ccc(C(=O)N2CCN(C(=O)COc3ccc(C)cc3)CC2)cc1OC
